For 15 compounds, MFC, MIC and Activity results are on record in ChEMBL document CHEMBL4020705, “Investigation of aryl isonitrile compounds with potent, broad-spectrum antifungal activity” (Bioorg Med Chem, 2017).

Converted amounts (≈) assume the structure as drawn.

Data set [1] concerns Candida albicans. The data set can be described thus: Fungicidal activity against Candida albicans NR-29448 after 18 hrs. Format: functional. Particulars: NR-29448, 18 h, read-out: MFC99.9. Summed up:
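Starting from the MIC plate, 5 μL aliquots are taken from wells with no growth and spotted onto YPD agar. After 18 h at 37 °C, MFC is recorded as the concentration giving a >99.9% decrease in CFU.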

For data set [2], the system named is Candida albicans. Briefly: Antifungal activity against Candida albicans NR-29448 after 44 hrs by broth dilution assay. Particulars: NR-29448, 44 h. Format: functional. Summed up: (§1)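 Yeast broth microdilution per CLSI M27-A3, in RPMI-1640. Incubation is at 37 °C for at least 44 h. MIC is the lowest concentration with no visible growth, read by eye.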
On the technique in general: Broth dilution looks for growth in wells or tubes with falling amounts of substance.

Data set [3] relates to Candida albicans. The data set can be described thus: Antifungal activity against Candida albicans ATCC 64124 after 44 hrs by broth dilution assay. Format: functional. To be noted: ATCC 64124, 44 h. Summed up:
as §1

Data set [4] relates to Pichia kudriavzevii. The data set can be described thus: Antifungal activity against Candida krusei ATCC 34135 after 44 hrs by broth dilution assay. Format: functional. Particulars: ATCC 34135, 44 h. An outline of the steps: as §1
Data set [5] relates to Candida parapsilosis. The data set can be described thus: Antifungal activity against Candida parapsilosis ATCC 22019 after 44 hrs by broth dilution assay. Format: functional. To be noted: Lodderomyces parapsilosis, ATCC 22019, 44 h. An outline of the steps:
as §1

The subject of data set [6] is Candida albicans. Briefly: Antifungal activity against Candida albicans ATCC 27365 after 44 hrs by broth dilution assay. Format: functional. To be noted: ATCC 27365, 44 h. Summed up: as §1
Data set [7] concerns Candida albicans. Briefly: Antifungal activity against Candida albicans NR-29368 after 44 hrs by broth dilution assay. Format: functional. Particulars: NR-29368, 44 h. An outline of the steps: as §1
For data set [8], the system named is Cryptococcus gattii species complex. Briefly: Antifungal activity against Cryptococcus gattii NR-43208 after 68 hrs by broth dilution assay. Format: functional, Cryptococcus bacillisporus. To be noted: NR-43208, 68 h. An outline of the steps: (§2)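 Cryptococcus MIC follows CLSI M27-A3 broth dilution in RPMI-1640. Incubation is at 37 °C for 68 h, and the MIC is read by visual inspection.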

Data set [9] concerns Aspergillus brasiliensis. The data set can be described thus: Antifungal activity against Aspergillus brasiliensis ATCC 16404 after 44 hrs by broth dilution assay. Particulars: ATCC 16404, 44 h.
In data set [10] the test system is Candida albicans. Briefly: Antifungal activity against Candida albicans ATCC 29351 after 44 hrs by broth dilution assay. Format: functional. To be noted: ATCC 29351, 44 h. An outline of the steps:
as §1

Data set [11] deals with Cryptococcus neoformans. Briefly: Antifungal activity against Cryptococcus neoformans NR-41292 after 68 hrs by broth dilution assay. Format: functional. Particulars: NR-41292, 68 h. Summed up: as §2
Data set [12] has as its system Candida albicans. Briefly: Antifungal activity against Candida albicans ATCC MYA 573 after 44 hrs by broth dilution assay. Format: functional. Particulars: ATCC MYA 573, 44 h. Summed up: as §1
The subject of data set [13] is Aspergillus fumigatus. Briefly: Antifungal activity against Aspergillus fumigatus NR-35302 after 44 hrs by broth dilution assay. Particulars: NR-35302, 44 h.
The test system of data set [14] is Candida albicans. Briefly: Antifungal activity against Candida albicans NR-29446 after 44 hrs by broth dilution assay. Format: functional. To be noted: NR-29446, 44 h. Summed up:
as §1

Data set [15] concerns Candida tropicalis. Briefly: Antifungal activity against Candida tropicalis ATCC 1369 after 44 hrs by broth dilution assay. Format: functional. Particulars: ATCC 1369, 44 h. An outline of the steps: as §1
The test system of data set [16] is Nakaseomyces glabratus. The data set can be described thus: Antifungal activity against Candida glabrata ATCC MYA-2950 after 44 hrs by broth dilution assay. Format: functional. To be noted: ATCC MYA-2950, 44 h. Summed up:
as §1

The subject of data set [17] is Nakaseomyces glabratus. Briefly: Antifungal activity against Candida glabrata ATCC 66032 after 44 hrs by broth dilution assay. Format: functional. To be noted: ATCC 66032, 44 h. Summed up: as §1
Data set [18] relates to HRT-18 cell line. The data set can be described thus: Cytotoxicity against human HRT18 cells assessed as cell viability at 128 uM after 2 hrs by MTS assay. To be noted: hrt-18, 2 h. Format: cell-based. Summed up: (§3)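 HRT-18 cells are grown in RPMI-1640 with 10% fetal horse serum at 37 °C, 5% CO2. Compounds are added in triplicate for 2 h, with DMSO-matched vehicle controls. MTS is then added for 4 h and absorbance read at 490 nm. Viability is given as % of DMSO control, mean ± SD. Two-way ANOVA with Dunnett's test.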

In data set [19] the test system is Candida tropicalis. The data set can be described thus: Antifungal activity against Candida tropicalis ATCC 13803 after 44 hrs by broth dilution assay. Format: functional. Particulars: ATCC 13803, 44 h. An outline of the steps:
as §1

In data set [20] the test system is Cryptococcus gattii species complex. Briefly: Antifungal activity against Cryptococcus gattii NR-43209 after 68 hrs by broth dilution assay. Format: functional, Cryptococcus bacillisporus. To be noted: NR-43209, 68 h. Summed up: as §2
Data set [21] concerns Aspergillus niger. The data set can be described thus: Antifungal activity against Aspergillus niger ATCC 6275 after 44 hrs by broth dilution assay. To be noted: ATCC 6275, 44 h.
Data set [22] concerns Pichia kudriavzevii. The data set can be described thus: Antifungal activity against Candida krusei ATCC 14243 after 44 hrs by broth dilution assay. Format: functional. To be noted: ATCC 14243, 44 h. An outline of the steps:
as §1

For data set [23], the system named is Aspergillus fumigatus. Briefly: Antifungal activity against Aspergillus fumigatus NR-35301 after 44 hrs by broth dilution assay. Particulars: NR-35301, 44 h.
Data set [24] has as its system HRT-18 cell line. The data set can be described thus: Cytotoxicity against human HRT18 cells assessed as cell viability at 256 uM after 2 hrs by MTS assay. Format: cell-based. Particulars: hrt-18, 2 h. Summed up:
as §3
In general terms: Formazan colour is commonly taken as a measure of viable cells.

Data set [25] has as its system Aspergillus niger. Briefly: Antifungal activity against Aspergillus niger ATCC 16888 after 44 hrs by broth dilution assay. Particulars: ATCC 16888, 44 h.

On to `CC/C(=C\c1ccccc1)c1ccccc1`, for which, in data set [1], the MFC was over 64 µM. In addition, the MIC (commonly the smallest concentration in the dilution series that meets the test's criterion for growth inhibition) in data set [2] is over 64 µM.
As for `N#Cc1ccccc1/C=C/c1ccccc1`, the MFC in data set [1] was over 64 µM. The same compound displayed an MIC in data set [2] of over 64 µM.
Regarding `Nc1ccccc1/C=C/c1ccccc1`, it took 64 µM (≈ 12.5 µg/mL) to inhibit growth in [2] (MIC).
As for `N#Cc1ccc(/C=C/c2ccccc2)cc1`, the MIC in data set [3] is 2 µM (≈ 0.411 µg/mL); in [4], 16 µM (≈ 3.28 µg/mL); in [5] it was 2 µM (≈ 0.411 µg/mL); in data set [6], 1 µM (≈ 0.205 µg/mL); in [7] it was 2 µM (≈ 0.411 µg/mL); in data set [8], at most 0.5 µM. Also, the MIC is over 64 µM in data set [9]; 1 µM (≈ 0.205 µg/mL) in data set [10]; at most 0.5 µM in [11]; 1 µM (≈ 0.205 µg/mL) in data set [12]; 32 µM (≈ 6.57 µg/mL) in data set [13]; 1 µM (≈ 0.205 µg/mL) in [14]. The MIC is 16 µM (≈ 3.28 µg/mL) in data set [15]; 8 µM (≈ 1.64 µg/mL) in data set [16]; 8 µM (≈ 1.64 µg/mL) in data set [17]; 4 µM (≈ 0.821 µg/mL) in data set [19]; at most 0.5 µM in data set [20]; 2 µM (≈ 0.411 µg/mL) in [2]. In addition, the MIC was over 64 µM in [21], 32 µM (≈ 6.57 µg/mL) in data set [22], 64 µM (≈ 13.1 µg/mL) in [23] and over 64 µM in data set [25]. Moreover, the MFC in data set [1] was over 64 µM. Moreover, the Activity result in data set [18] and in data set [24] was “Non-Toxic” in each case.
With `CC/C(=C\c1ccccc1C#N)c1ccc(OC)cc1`, the MFC in data set [1] is over 64 µM. The compound further gave an MIC in [2] of over 64 µM.
In data set [2], `COc1cccc(/C=C/c2ccccc2C#N)c1` yielded an MIC of 16 µM (≈ 3.76 µg/mL).
With `N#Cc1ccccc1/C=C/c1ccc([N+](=O)[O-])cc1`, the MFC in [1] stood at 64 µM (≈ 16 µg/mL). Further, 8 µM (≈ 2 µg/mL) was the least that counted as inhibitory in data set [2] (MIC).
With `CCCCc1ccc(/C=C/c2ccccc2C#N)cc1`, the MFC in data set [1] was 64 µM (≈ 16.7 µg/mL). Besides, in [2], the MIC was found to be 8 µM (≈ 2.09 µg/mL).
For the compound `N#Cc1cccc(/C=C/c2ccccc2)c1`, in data set [1], the MFC amounted to 32 µM (≈ 6.57 µg/mL). Besides, inhibition of growth in [2] (MIC) required 4 µM (≈ 0.821 µg/mL).
The matching figures for `N#Cc1ccccc1C=C1CCCCC1`: over 64 µM and 4 µM (≈ 0.789 µg/mL).
The corresponding values for `COc1ccc(/C=C/c2ccccc2C#N)cc1` are over 64 µM and 1 µM (≈ 0.235 µg/mL).
`C/C(=C\c1ccccc1C#N)c1ccccc1`: the MFC in [1] was over 64 µM. The same compound displayed an MIC in data set [2] of 8 µM (≈ 1.75 µg/mL).
On to `N#Cc1ccccc1/C=C/c1ccc(F)cc1`, for which the MIC in data set [2] came to 64 µM (≈ 14.3 µg/mL).
Consider `N#Cc1ccccc1-c1ccccc1`, for which the MFC in data set [1] was over 64 µM. For the same compound, in data set [2], 0.5 µM (≈ 0.0896 µg/mL) was the least that counted as inhibitory (MIC).
Turning to `OC(Cn1cncn1)(Cn1cncn1)c1ccc(F)cc1F` [FLUCONAZOLE], the minimal inhibitory concentration (MIC) in data set [3] was over 64 µM; in data set [4], 64 µM (≈ 19.6 µg/mL); in [6], 1 µM (≈ 0.306 µg/mL); in data set [7], over 64 µM; in data set [8], 8 µM (≈ 2.45 µg/mL); in data set [9], over 64 µM. Besides, the MIC in data set [10] was at most 0.5 µM; in [11], 8 µM (≈ 2.45 µg/mL); in [12], over 64 µM; in data set [13], over 64 µM; in data set [14], over 64 µM; in [15], over 64 µM. Further, the MIC is over 64 µM in data set [16]; over 64 µM in data set [17]; over 64 µM in data set [19]; 8 µM (≈ 2.45 µg/mL) in data set [20]; 0.5 µM (≈ 0.153 µg/mL) in data set [2]; over 64 µM in data set [21]. For the same compound, the MIC is 64 µM (≈ 19.6 µg/mL) in [22], over 64 µM in data set [23] and over 64 µM in data set [25]. Also, the MFC in data set [1] is over 64 µM.
